In brackets after ≈: the same amount, converted by molar mass.
Test system: Candida tropicalis
Experiment: Antimicrobial activity against Candida tropicalis ATCC 1369 after 24 hrs by broth microdilution assay
Format: functional
Conditions: ATCC 1369, 24 h
Procedure, shortened: (§1)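 Broth dilution MIC. Stock is 10 mg compound in 1 mL DMSO, serially diluted in Mueller–Hinton broth for bacteria or Sabouraud liquid medium for yeasts and mould. Tubes are inoculated at 10⁵ cfu/mL and incubated at 37 °C for 24 h. Controls are medium alone and medium with DMSO at matching dilutions. MIC is the lowest concentration giving complete growth inhibition.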

SMILES | MIC [µg/mL]
CC(C)c1csc(-c2nnc3sc(-c4ccc(O)cc4)nn23)n1 | 125 (≈ 364 µM)
COc1ccc(-c2nn3c(-c4nc(C(C)C)cs4)nnc3s2)cc1 | 16 (≈ 44.8 µM)
CC(C)c1csc(-c2nnc(S)n2/N=C/c2ccccc2)n1 | 62.5 (≈ 190 µM)
CC(C)c1csc(-c2nnc3sc(-c4ccccc4)nn23)n1 | 125 (≈ 382 µM)
CC(C)c1csc(-c2nnc(S)n2/N=C/C=C/c2ccccc2)n1 | 31.2 (≈ 87.9 µM)
CC(C)c1csc(-c2nnc(S)n2/N=C/c2ccc[nH]2)n1 | 62.5 (≈ 196 µM)
COc1cc(/C=N/n2c(S)nnc2-c2nc(C(C)C)cs2)ccc1O | 125 (≈ 333 µM)
CC(C)c1csc(-c2nnc3sc(-c4ccc(Cl)cc4)nn23)n1 | 31.2 (≈ 86.4 µM)

Test system: Staphylococcus aureus
Experiment: Antimicrobial activity against Staphylococcus aureus ATCC 11632 after 24 hrs by broth microdilution assay
Format: functional
Conditions: ATCC 11632, 24 h
Procedure, shortened: as §1

SMILES | MIC [µg/mL]
CC(C)c1csc(-c2nnc3sc(-c4ccc(O)cc4)nn23)n1 | 250 (≈ 728 µM)
COc1ccc(-c2nn3c(-c4nc(C(C)C)cs4)nnc3s2)cc1 | 31.2 (≈ 87.4 µM)
CC(C)c1csc(-c2nnc(S)n2/N=C/c2ccccc2)n1 | 250 (≈ 759 µM)
CC(C)c1csc(-c2nnc3sc(-c4ccccc4)nn23)n1 | 125 (≈ 382 µM)
CC(C)c1csc(-c2nnc(S)n2/N=C/C=C/c2ccccc2)n1 | 8 (≈ 22.5 µM)
CC(C)c1csc(-c2nnc(S)n2/N=C/c2ccc[nH]2)n1 | 31.2 (≈ 98.1 µM)
COc1cc(/C=N/n2c(S)nnc2-c2nc(C(C)C)cs2)ccc1O | 250 (≈ 666 µM)
CC(C)c1csc(-c2nnc3sc(-c4ccc(Cl)cc4)nn23)n1 | 8 (≈ 22.1 µM)

Test system: Escherichia coli
Experiment: Antimicrobial activity against Escherichia coli ATCC 10536 after 24 hrs by broth microdilution assay
Format: functional
Conditions: ATCC 10536, 24 h
Procedure, shortened: as §1

SMILES | MIC [µg/mL]
CC(C)c1csc(-c2nnc3sc(-c4ccc(O)cc4)nn23)n1 | 125 (≈ 364 µM)
COc1ccc(-c2nn3c(-c4nc(C(C)C)cs4)nnc3s2)cc1 | 125 (≈ 350 µM)
CC(C)c1csc(-c2nnc(S)n2/N=C/c2ccccc2)n1 | 62.5 (≈ 190 µM)
CC(C)c1csc(-c2nnc3sc(-c4ccccc4)nn23)n1 | 125 (≈ 382 µM)
CC(C)c1csc(-c2nnc(S)n2/N=C/C=C/c2ccccc2)n1 | 4 (≈ 11.3 µM)
CC(C)c1csc(-c2nnc(S)n2/N=C/c2ccc[nH]2)n1 | 62.5 (≈ 196 µM)
COc1cc(/C=N/n2c(S)nnc2-c2nc(C(C)C)cs2)ccc1O | 125 (≈ 333 µM)
CC(C)c1csc(-c2nnc3sc(-c4ccc(Cl)cc4)nn23)n1 | 16 (≈ 44.2 µM)

Test system: Pseudomonas aeruginosa
Experiment: Antimicrobial activity against Pseudomonas aeruginosa ATCC 10145 after 24 hrs by broth microdilution assay
Format: functional
Conditions: ATCC 10145, 24 h
Procedure, shortened: as §1

SMILES | MIC [µg/mL]
CC(C)c1csc(-c2nnc3sc(-c4ccc(O)cc4)nn23)n1 | 125 (≈ 364 µM)
COc1ccc(-c2nn3c(-c4nc(C(C)C)cs4)nnc3s2)cc1 | 31.2 (≈ 87.4 µM)
CC(C)c1csc(-c2nnc(S)n2/N=C/c2ccccc2)n1 | 31.2 (≈ 94.9 µM)
CC(C)c1csc(-c2nnc3sc(-c4ccccc4)nn23)n1 | 31.2 (≈ 95.4 µM)
CC(C)c1csc(-c2nnc(S)n2/N=C/C=C/c2ccccc2)n1 | 16 (≈ 45 µM)
CC(C)c1csc(-c2nnc(S)n2/N=C/c2ccc[nH]2)n1 | 62.5 (≈ 196 µM)
COc1cc(/C=N/n2c(S)nnc2-c2nc(C(C)C)cs2)ccc1O | 125 (≈ 333 µM)
CC(C)c1csc(-c2nnc3sc(-c4ccc(Cl)cc4)nn23)n1 | 8 (≈ 22.1 µM)

Test system: Saccharomyces cerevisiae
Experiment: Antimicrobial activity against Saccharomyces cerevisiae ATCC 9763 after 24 hrs by broth microdilution assay
Format: functional
Conditions: ATCC 9763, 24 h
Procedure, shortened: as §1

SMILES | MIC [µg/mL]
CC(C)c1csc(-c2nnc3sc(-c4ccc(O)cc4)nn23)n1 | 250 (≈ 728 µM)
COc1ccc(-c2nn3c(-c4nc(C(C)C)cs4)nnc3s2)cc1 | 16 (≈ 44.8 µM)
CC(C)c1csc(-c2nnc(S)n2/N=C/c2ccccc2)n1 | 125 (≈ 379 µM)
CC(C)c1csc(-c2nnc3sc(-c4ccccc4)nn23)n1 | 125 (≈ 382 µM)
CC(C)c1csc(-c2nnc(S)n2/N=C/C=C/c2ccccc2)n1 | 31.2 (≈ 87.9 µM)
CC(C)c1csc(-c2nnc(S)n2/N=C/c2ccc[nH]2)n1 | 31.2 (≈ 98.1 µM)
COc1cc(/C=N/n2c(S)nnc2-c2nc(C(C)C)cs2)ccc1O | 250 (≈ 666 µM)
CC(C)c1csc(-c2nnc3sc(-c4ccc(Cl)cc4)nn23)n1 | 31.2 (≈ 86.4 µM)

Test system: Mycobacterium tuberculosis
Experiment: Antimycobacterial activity against Mycobacterium tuberculosis H37Rv after 21 days by broth dilution assay
Format: functional
Conditions: 504 h
Procedure, shortened: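 Middlebrook 7H9 broth with 10% albumin-dextrose-catalase and 0.2% glycerol; frozen culture thawed, diluted to 10⁵ cfu/mL and used as inoculum. Compounds taken up in DMSO and diluted twice in broth, 1.3% DMSO final. Incubated at 37 °C. Growth judged by eye against drug-free and inoculum-free controls and isoniazid. MIC is the lowest concentration inhibiting ≥99% of the starting population.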

SMILES | MIC [µg/mL]
CC(C)c1csc(-c2nnc3sc(-c4ccc(O)cc4)nn23)n1 | 62.5 (≈ 182 µM)
COc1ccc(-c2nn3c(-c4nc(C(C)C)cs4)nnc3s2)cc1 | 31.2 (≈ 87.4 µM)
CC(C)c1csc(-c2nnc(S)n2/N=C/c2ccccc2)n1 | 62.5 (≈ 190 µM)
CC(C)c1csc(-c2nnc3sc(-c4ccccc4)nn23)n1 | 62.5 (≈ 191 µM)
CC(C)c1csc(-c2nnc(S)n2/N=C/C=C/c2ccccc2)n1 | 4 (≈ 11.3 µM)
CC(C)c1csc(-c2nnc(S)n2/N=C/c2ccc[nH]2)n1 | 31.2 (≈ 98.1 µM)
COc1cc(/C=N/n2c(S)nnc2-c2nc(C(C)C)cs2)ccc1O | 62.5 (≈ 166 µM)
CC(C)c1csc(-c2nnc3sc(-c4ccc(Cl)cc4)nn23)n1 | 8 (≈ 22.1 µM)

Test system: Bacillus subtilis
Experiment: Antimicrobial activity against Bacillus subtilis ATCC 60511 after 24 hrs by broth microdilution assay
Format: functional
Conditions: ATCC 60511, 24 h
Procedure, shortened: as §1

SMILES | MIC [µg/mL]
CC(C)c1csc(-c2nnc3sc(-c4ccc(O)cc4)nn23)n1 | 125 (≈ 364 µM)
COc1ccc(-c2nn3c(-c4nc(C(C)C)cs4)nnc3s2)cc1 | 125 (≈ 350 µM)
CC(C)c1csc(-c2nnc(S)n2/N=C/c2ccccc2)n1 | 31.2 (≈ 94.9 µM)
CC(C)c1csc(-c2nnc3sc(-c4ccccc4)nn23)n1 | 16 (≈ 48.9 µM)
CC(C)c1csc(-c2nnc(S)n2/N=C/C=C/c2ccccc2)n1 | 8 (≈ 22.5 µM)
CC(C)c1csc(-c2nnc(S)n2/N=C/c2ccc[nH]2)n1 | 62.5 (≈ 196 µM)
COc1cc(/C=N/n2c(S)nnc2-c2nc(C(C)C)cs2)ccc1O | 125 (≈ 333 µM)
CC(C)c1csc(-c2nnc3sc(-c4ccc(Cl)cc4)nn23)n1 | 8 (≈ 22.1 µM)

Test system: Klebsiella pneumoniae
Experiment: Antimicrobial activity against Klebsiella pneumoniae ATCC 10031 after 24 hrs by broth microdilution assay
Format: functional
Conditions: ATCC 10031, 24 h
Procedure, shortened: as §1

SMILES | MIC [µg/mL]
CC(C)c1csc(-c2nnc3sc(-c4ccc(O)cc4)nn23)n1 | 125 (≈ 364 µM)
COc1ccc(-c2nn3c(-c4nc(C(C)C)cs4)nnc3s2)cc1 | 31.2 (≈ 87.4 µM)
CC(C)c1csc(-c2nnc(S)n2/N=C/c2ccccc2)n1 | 31.2 (≈ 94.9 µM)
CC(C)c1csc(-c2nnc3sc(-c4ccccc4)nn23)n1 | 125 (≈ 382 µM)
CC(C)c1csc(-c2nnc(S)n2/N=C/C=C/c2ccccc2)n1 | 4 (≈ 11.3 µM)
CC(C)c1csc(-c2nnc(S)n2/N=C/c2ccc[nH]2)n1 | 31.2 (≈ 98.1 µM)
COc1cc(/C=N/n2c(S)nnc2-c2nc(C(C)C)cs2)ccc1O | 125 (≈ 333 µM)
CC(C)c1csc(-c2nnc3sc(-c4ccc(Cl)cc4)nn23)n1 | 16 (≈ 44.2 µM)

Test system: Enterococcus faecalis
Experiment: Antimicrobial activity against Streptococcus faecalis ATCC 14506 after 24 hrs by broth microdilution assay
Format: functional
Conditions: ATCC 14506, 24 h
Procedure, shortened: as §1

SMILES | MIC [µg/mL]
CC(C)c1csc(-c2nnc3sc(-c4ccc(O)cc4)nn23)n1 | 125 (≈ 364 µM)
COc1ccc(-c2nn3c(-c4nc(C(C)C)cs4)nnc3s2)cc1 | 16 (≈ 44.8 µM)
CC(C)c1csc(-c2nnc(S)n2/N=C/c2ccccc2)n1 | 31.2 (≈ 94.9 µM)
CC(C)c1csc(-c2nnc3sc(-c4ccccc4)nn23)n1 | 16 (≈ 48.9 µM)
CC(C)c1csc(-c2nnc(S)n2/N=C/C=C/c2ccccc2)n1 | 31.2 (≈ 87.9 µM)
CC(C)c1csc(-c2nnc(S)n2/N=C/c2ccc[nH]2)n1 | 31.2 (≈ 98.1 µM)
COc1cc(/C=N/n2c(S)nnc2-c2nc(C(C)C)cs2)ccc1O | 125 (≈ 333 µM)
CC(C)c1csc(-c2nnc3sc(-c4ccc(Cl)cc4)nn23)n1 | 16 (≈ 44.2 µM)

Test system: Aspergillus niger
Experiment: Antimicrobial activity against Aspergillus niger ATCC 6275 after 24 hrs by broth microdilution assay
Format: functional
Conditions: ATCC 6275, 24 h
Procedure, shortened: as §1

SMILES | MIC [µg/mL]
CC(C)c1csc(-c2nnc3sc(-c4ccc(O)cc4)nn23)n1 | 125 (≈ 364 µM)
COc1ccc(-c2nn3c(-c4nc(C(C)C)cs4)nnc3s2)cc1 | 31.2 (≈ 87.4 µM)
CC(C)c1csc(-c2nnc(S)n2/N=C/c2ccccc2)n1 | 62.5 (≈ 190 µM)
CC(C)c1csc(-c2nnc3sc(-c4ccccc4)nn23)n1 | 31.2 (≈ 95.4 µM)
CC(C)c1csc(-c2nnc(S)n2/N=C/C=C/c2ccccc2)n1 | 125 (≈ 352 µM)
CC(C)c1csc(-c2nnc(S)n2/N=C/c2ccc[nH]2)n1 | 16 (≈ 50.2 µM)
COc1cc(/C=N/n2c(S)nnc2-c2nc(C(C)C)cs2)ccc1O | 125 (≈ 333 µM)
CC(C)c1csc(-c2nnc3sc(-c4ccc(Cl)cc4)nn23)n1 | 125 (≈ 345 µM)

From ChEMBL document CHEMBL1157864, “Synthesis of some novel 2-substituted-5-[isopropylthiazole] clubbed 1,2,4-triazole and 1,3,4-oxadiazoles as potential antimicrobial and antitubercular agents” (Eur J Med Chem, 2010)
